Experimental data published in ChEMBL document CHEMBL4138201, “Synthesis and biological evaluation of sulfur-containing shikonin oxime derivatives as potential antineoplastic agents” (Eur J Med Chem, 2018).

How the values were obtained:
[1] = Cytotoxicity against human HSF cells after 48 hrs by MTT assay; assay type: cell-based
Outline: (§1)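 MTT colorimetric assay. Shikonin and 5-fluorouracil served as reference agents. IC₅₀ obtained by linear regression of each compound's concentration–response curve.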

[2] = tested on: Bel-7402; experiment: Cytotoxicity against human Bel7402 cells after 48 hrs by MTT assay; assay type: functional, cell-based; details: Bel-7402, 48 h; outline: as §1
[3] = tested on: HCT-15; experiment: Cytotoxicity against human HCT15 cells after 48 hrs by MTT assay; assay type: functional, cell-based; details: HCT-15, 48 h; outline: as §1
[4] = Induction of NO release in phosphate buffer at pH 7.4 at 0.1 mM measured after 4 hrs in presence of N-acetylcysteine by Griess assay; assay type: functional
Outline: (§2)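 Percentage of NO released in vitro measured by Griess assay against a standard curve. Incubation in 0.5 mM N-acetylcysteine, read hourly from 1 to 6 h.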

[5] = Induction of NO release in phosphate buffer at pH 7.4 at 0.1 mM measured after 5 hrs in presence of N-acetylcysteine by Griess assay; assay type: functional; outline: as §2
[6] = Induction of NO release in phosphate buffer at pH 7.4 at 0.1 mM measured after 2 hrs in presence of N-acetylcysteine by Griess assay; assay type: functional; outline: as §2
[7] = tested on: MCF7; experiment: Cytotoxicity against human MCF7 cells after 48 hrs by MTT assay; assay type: functional, cell-based; details: MCF7, 48 h; outline: as §1
[8] = Induction of NO release in phosphate buffer at pH 7.4 at 0.1 mM measured after 1 hr in presence of N-acetylcysteine by Griess assay; assay type: functional; outline: as §2
[9] = Induction of NO release in phosphate buffer at pH 7.4 at 0.1 mM measured after 3 hrs in presence of N-acetylcysteine by Griess assay; assay type: functional; outline: as §2
[10] = tested on: MGC-803; experiment: Cytotoxicity against human MGC803 cells after 48 hrs by MTT assay; assay type: functional, cell-based; details: MGC-803, 48 h; outline: as §1
[11] = Induction of NO release in phosphate buffer at pH 7.4 at 0.1 mM measured after 6 hrs in presence of N-acetylcysteine by Griess assay; assay type: functional; outline: as §2

Compound | IC50 [1] | IC50 [2] | IC50 [3] | Activity [4] | Activity [5] | Activity [6] | IC50 [7] | Activity [8] | Activity [9] | IC50 [10] | Activity [11]
COc1ccc(C(=O)SC(CC=C(C)C)c2cc(OC)c3c(c2OC)/C(=N/O)C=C/C3=N\O)cc1 (stereo not drawn) | > 50 µM | 1.09 µM | 0.61 µM | 0.064% | 0.059% | 0.045% | 17.1 µM | 0.038% | 0.058% | 0.93 µM | 0.053%
COc1cc(C(CC=C(C)C)SC(=O)CC(C)C)c(OC)c2c1/C(=N/O)C=C/C2=N\O (stereo not drawn) | > 50 µM | 1.65 µM | 0.59 µM |  |  |  | 16.3 µM |  |  | 1.49 µM | 
COc1cc(C(CC=C(C)C)SC(=O)c2ccc(N)cc2)c(OC)c2c1/C(=N/O)C=C/C2=N\O (stereo not drawn) | > 50 µM | 1.26 µM | 1.68 µM |  |  |  | 19.4 µM |  |  | 2.45 µM | 
COc1ccc(C(=O)S[C@H](CC=C(C)C)c2cc(OC)c3c(c2OC)/C(=N/O)C=C/C3=N\O)cc1OC | > 50 µM | 1.16 µM | 0.84 µM |  |  |  | 19.5 µM |  |  | 1.57 µM | 
COc1cc(C(CC=C(C)C)SC(=O)c2ccc(C)cc2)c(OC)c2c1/C(=N/O)C=C/C2=N\O (stereo not drawn) | > 50 µM | 0.72 µM | 0.47 µM |  |  |  | 15.8 µM |  |  | 0.92 µM | 
COc1cc([C@H](CC=C(C)C)SCCC(C)C)c(OC)c2c1/C(=N/O)C=C/C2=N\O | > 50 µM | 4.85 µM | 0.92 µM |  |  |  | 26.3 µM |  |  | 3.12 µM | 
COc1cc(C(CC=C(C)C)SC(C)=O)c(OC)c2c1/C(=N/O)C=C/C2=N\O (stereo not drawn) | > 50 µM | 3.65 µM | 1.22 µM |  |  |  | 23.5 µM |  |  | 2.49 µM | 
CCCCCCCCCCCCSC(CC=C(C)C)c1cc(OC)c2c(c1OC)/C(=N/O)C=C/C2=N\O (stereo not drawn) | > 50 µM | 34.3 µM | 14.7 µM |  |  |  | > 50 µM |  |  | 31.6 µM | 
COc1cc(C(CC=C(C)C)SCCC(C)C)c(OC)c2c1/C(=N/O)C=C/C2=N\O (stereo not drawn) | > 50 µM | 5.43 µM | 1.14 µM | 0.038% | 0.029% | 0.027% | 27.2 µM | 0.023% | 0.033% | 3.36 µM | 0.024%
CCCCCCCCSC(CC=C(C)C)c1cc(OC)c2c(c1OC)/C(=N/O)C=C/C2=N\O (stereo not drawn) | > 50 µM | 6.37 µM | 1.25 µM |  |  |  | 25.7 µM |  |  | 2.29 µM | 
COc1cc(C(CC=C(C)C)SC(=O)c2ccc(Cl)cc2)c(OC)c2c1/C(=N/O)C=C/C2=N\O (stereo not drawn) | > 50 µM | 1.16 µM | 0.82 µM |  |  |  | 20.4 µM |  |  | 1.45 µM | 
COc1ccccc1C(=O)SC(CC=C(C)C)c1cc(OC)c2c(c1OC)/C(=N/O)C=C/C2=N\O (stereo not drawn) | > 50 µM | 1.06 µM | 0.89 µM |  |  |  | 19.8 µM |  |  | 1.37 µM | 
CCCCCCCSC(CC=C(C)C)c1cc(OC)c2c(c1OC)/C(=N/O)C=C/C2=N\O (stereo not drawn) | > 50 µM | 8.15 µM | 1.97 µM |  |  |  | 30.6 µM |  |  | 5.51 µM | 
COc1cc(C(CC=C(C)C)SC(=O)c2cccs2)c(OC)c2c1/C(=N/O)C=C/C2=N\O (stereo not drawn) | > 50 µM | 3.04 µM | 1.36 µM |  |  |  | 23.8 µM |  |  | 2.75 µM | 
CCCCCCCCCCSC(CC=C(C)C)c1cc(OC)c2c(c1OC)/C(=N/O)C=C/C2=N\O (stereo not drawn) | > 50 µM | 25.4 µM | 7.43 µM |  |  |  | 48.3 µM |  |  | 19.2 µM | 
COc1cccc(C(=O)SC(CC=C(C)C)c2cc(OC)c3c(c2OC)/C(=N/O)C=C/C3=N\O)c1 (stereo not drawn) | > 50 µM | 5.54 µM | 1.67 µM |  |  |  | 35.2 µM |  |  | 4.25 µM | 
COc1cc(C(CC=C(C)C)SC(=O)c2cccc(F)c2)c(OC)c2c1/C(=N/O)C=C/C2=N\O (stereo not drawn) | > 50 µM | 8.9 µM | 2.71 µM |  |  |  | 38.9 µM |  |  | 6.47 µM | 
COc1ccc(C(=O)SC(CC=C(C)C)c2cc(OC)c3c(c2OC)/C(=N/O)C=C/C3=N\O)cc1OC (stereo not drawn) | > 50 µM | 0.66 µM | 0.39 µM | 0.079% | 0.073% | 0.05% | 14.9 µM | 0.041% | 0.063% | 1.17 µM | 0.065%
COc1cc([C@@H](CC=C(C)C)SCCC(C)C)c(OC)c2c1/C(=N/O)C=C/C2=N\O | > 50 µM | 8.95 µM | 1.94 µM |  |  |  | 39.4 µM |  |  | 5.87 µM | 
COc1cc(C(CC=C(C)C)SC(=O)c2ccc(C(F)(F)F)cc2)c(OC)c2c1/C(=N/O)C=C/C2=N\O (stereo not drawn) | > 50 µM | 7.12 µM | 2.75 µM |  |  |  | 30.5 µM |  |  | 5.97 µM | 
COc1cc(C(CC=C(C)C)SC(=O)c2ccccc2Cl)c(OC)c2c1/C(=N/O)C=C/C2=N\O (stereo not drawn) | > 50 µM | 0.87 µM | 0.53 µM |  |  |  | 19.2 µM |  |  | 1.69 µM | 
COc1cc(C(CC=C(C)C)SC(=O)c2ccccc2F)c(OC)c2c1/C(=N/O)C=C/C2=N\O (stereo not drawn) | > 50 µM | 1.34 µM | 0.62 µM |  |  |  | 23 µM |  |  | 1.52 µM | 
COc1cc(C(CC=C(C)C)SC(=O)c2ccc(NC(=O)OC(C)(C)C)cc2)c(OC)c2c1/C(=N/O)C=C/C2=N\O (stereo not drawn) | > 50 µM | 9.17 µM | 3.39 µM |  |  |  | 32.4 µM |  |  | 6.56 µM | 
COc1cc([C@H](CC=C(C)C)SC(=O)c2ccccc2)c(OC)c2c1/C(=N/O)C=C/C2=N\O | > 50 µM | 1.48 µM | 0.59 µM |  |  |  | 18.1 µM |  |  | 1.26 µM | 
COc1cc([C@@H](CC=C(C)C)SC(=O)c2ccccc2)c(OC)c2c1/C(=N/O)C=C/C2=N\O | > 50 µM | 2.97 µM | 1.06 µM |  |  |  | 25.5 µM |  |  | 2.67 µM | 
COc1cc(C(CC=C(C)C)SC(=O)c2ccc([N+](=O)[O-])cc2)c(OC)c2c1/C(=N/O)C=C/C2=N\O (stereo not drawn) | > 50 µM | 12.6 µM | 5.09 µM |  |  |  | 44.7 µM |  |  | 9.3 µM | 
CCCCCCSC(CC=C(C)C)c1cc(OC)c2c(c1OC)/C(=N/O)C=C/C2=N\O (stereo not drawn) | > 50 µM | 11.7 µM | 3.46 µM |  |  |  | 34.6 µM |  |  | 6.73 µM | 
